From ChEMBL document CHEMBL1122774, “Tri- and tetrapeptide analogues of kinins as potential renal vasodilators” (J Med Chem, 1984)
Square brackets hold non-standard residues; d marks the D form. Peptide text beside a SMILES is read from it. * marks the point of attachment. ξ: configuration not given here. ξαMeF = CC(N)(Cc1ccccc1)C(=O)O; Bz = O=C(c1ccccc1)*

Columns and labels:
Canis familiaris [1] = assay: Renal vasodilator activity in anesthetized dogs and percent change in renal vascular resistance (RVR) was determined at 300 ug/kg min; type: functional, Canis lupus familiaris
Method in brief: (§1)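 Primary screen in anesthetized dogs (7-17 kg). Drug infused separately at 3, 30 and 300 µg/(kg min), each infusion lasting 5 min, at about 15-min intervals. Read-outs are renal blood flow, mean arterial blood pressure, heart rate, and RVR (MABP / mean RBF), as percent change. Significance thresholds are defined per number of dogs; n = 1-3 dogs.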

Canis familiaris [2] = assay: Renal vasodilator activity in anesthetized dogs and percent change in mean arterial blood pressure (MABP) was determined at 300 ug/kg min; type: functional, Canis lupus familiaris; method in brief: as §1
Canis familiaris [3] = assay: Renal vasodilator activity in anesthetized dogs and percent change in heart rate (HR) was determined at 300 ug/kg min; type: functional, Canis lupus familiaris; method in brief: as §1
Canis familiaris [4] = assay: Renal vasodilator activity in anesthetized dogs and percent change in heart rate (HR) was determined at 3 ug/kg min; type: functional, Canis lupus familiaris; method in brief: as §1
Canis familiaris [5] = assay: Renal vasodilator activity in anesthetized dogs and percent change in renal blood flow (RBF) was determined at 300 ug/kg min; type: functional, Canis lupus familiaris, Kidney; method in brief: as §1
[6] = Average max percent decrease in RVR (renal vascular resistance) was determined.
Method in brief: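 Secondary protocol in anesthetized dogs. Drug given as iv infusion at progressively increasing rates, each dose level for 5 min. The maximum effect is taken as the largest percent decrease in renal vascular resistance (RVR) reached with the compound. RVR is calculated as mean arterial blood pressure / mean renal blood flow.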

Canis familiaris [7] = assay: Renal vasodilator activity in anesthetized dogs and percent change in renal blood flow (RBF) was determined at 30 ug/kg min; type: functional, Canis lupus familiaris, Kidney; method in brief: as §1
[8] = Ratio of ED30 of iliac vascular resistant (IVR) to the ED15 of RVR (renal vascular resistance); type: functional
Method in brief: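 Anesthetized dogs in the secondary cumulative-infusion protocol, each dose level 5 min. Selectivity ratio is the dose giving a 30% change in iliac vascular resistance divided by the RVR ED15, the cumulative dose decreasing renal vascular resistance by 15%.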

Canis familiaris [9] = assay: Renal vasodilator activity in anesthetized dogs and percent change in heart rate (HR) was determined at 30 ug/kg min; type: functional, Canis lupus familiaris; method in brief: as §1
Canis familiaris [10] = assay: Compound was evaluated for renal vasodilator activity and represented as ED15 (intravenous administration); type: functional; settings: Canis lupus familiaris
Method in brief: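 Secondary protocol in anesthetized dogs with iv infusion at progressively increasing rates, each level infused 5 min. Potency is the cumulative dose (µg/kg) that lowered renal vascular resistance (MABP / mean RBF) by 15%. Minimum change needed for significance (p = 0.95) is 16% for RVR.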

Canis familiaris [11] = assay: Renal vasodilator activity in anesthetized dogs and percent change in mean arterial blood pressure (MABP) was determined at 30 ug/kg min; type: functional, Canis lupus familiaris; method in brief: as §1
Canis familiaris [12] = assay: Renal vasodilator activity in anesthetized dogs and percent change in mean arterial blood pressure (MABP) was determined at 3 ug/kg min; type: functional, Canis lupus familiaris; method in brief: as §1
Canis familiaris [13] = assay: Renal vasodilator activity in anesthetized dogs and percent change in renal blood flow (RBF) was determined at 3 ug/kg min; type: functional, Canis lupus familiaris, Kidney; method in brief: as §1
Canis familiaris [14] = assay: Renal vasodilator activity in anesthetized dogs and percent change in renal vascular resistance (RVR) was determined at 3 ug/kg min; type: functional, Canis lupus familiaris; method in brief: as §1
Canis familiaris [15] = assay: Renal vasodilator activity in anesthetized dogs and percent change in renal vascular resistance (RVR) was determined at 30 ug/kg min; type: functional, Canis lupus familiaris; method in brief: as §1
[16] = Ratio of ED20 of MABP (mean arterial blood pressure) to the ED15 of RVR ( renal vascular resistance).; type: functional
Method in brief: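 Anesthetized dogs in the secondary cumulative-infusion protocol, each dose level 5 min. Selectivity ratio is the dose giving a 20% change in mean arterial blood pressure divided by the cumulative dose lowering renal vascular resistance 15% (RVR ED15).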

Canis familiaris [17] = assay: In vivo percent change in canine renal blood flow (RBF) at 3 ug/Kg/min.; type: functional, Canis lupus familiaris, Kidney; method in brief: as §1
Canis familiaris [18] = assay: In vivo percent change in canine heart rate at 300 ug/Kg/min.; type: functional, Canis lupus familiaris; method in brief: as §1
Canis familiaris [19] = assay: Renal vasodilator activity in anesthetized dogs and percent change in renal vascular resistance (RVR) was determined at 300 ug/Kg/min; type: functional, Canis lupus familiaris; method in brief: as §1
Canis familiaris [20] = assay: In vivo percent change in canine mean arterial blood pressure (MABP) at 300 ug/Kg/min.; type: functional, Canis lupus familiaris; method in brief: as §1
Canis familiaris [21] = assay: In vivo percent change in canine renal vascular resistance (RVR) at 3 ug/Kg/min.; type: functional, Canis lupus familiaris; method in brief: as §1
Canis familiaris [22] = assay: In vivo percent change in canine renal blood flow (RBF) at 300 ug/Kg/min.; type: functional, Canis lupus familiaris, Kidney; method in brief: as §1
Canis familiaris [23] = assay: In vivo percent change in canine mean arterial blood pressure (MABP) at 3 ug/Kg/min.; type: functional, Canis lupus familiaris; method in brief: as §1
Canis familiaris [24] = assay: In vivo percent change in canine heart rate at 30 ug/Kg/min.; type: functional, Canis lupus familiaris; method in brief: as §1
Canis familiaris [25] = assay: In vivo percent change in renal blood flow at 30 ug/Kg/min.; type: functional, Canis lupus familiaris, Kidney; method in brief: as §1
Canis familiaris [26] = assay: In vivo percent change in canine heart rate at 3 ug/Kg/min.; type: functional, Canis lupus familiaris; method in brief: as §1
Canis familiaris [27] = assay: Renal vasodilator activity in anesthetized dogs and percent change in renal vascular resistance (RVR) was determined at 30 ug/Kg/min; type: functional, Canis lupus familiaris; method in brief: as §1
Canis familiaris [28] = assay: In vivo percent change in canine mean arterial blood pressure (MABP) at 30 ug/Kg/min.; type: functional, Canis lupus familiaris; method in brief: as §1
Canis familiaris [29] = assay: Renal vasodilator activity in anesthetized dogs and percent change in mean arterial blood pressure (MABP) was determined at 3 ug/Kg/min; type: functional, Canis lupus familiaris; method in brief: as §1
Canis familiaris [30] = assay: In vivo percent change in canine renal vascular resistance (RVR) at 30 ug/Kg/min.; type: functional, Canis lupus familiaris; method in brief: as §1
Canis familiaris [31] = assay: In vivo percent change in canine renal vascular resistance (RVR) at 300 ug/Kg/min.; type: functional, Canis lupus familiaris; method in brief: as §1
Canis familiaris [32] = assay: In vivo percent change in canine renal blood flow (RBF) at 30 ug/Kg/min.; type: functional, Canis lupus familiaris, Kidney; method in brief: as §1
Canis familiaris [33] = assay: Renal vasodilator activity in anesthetized dogs and percent change in heart rate (HR) was determined at 300 ug/Kg/min; type: functional, Canis lupus familiaris; method in brief: as §1

Molecule	Ratio [8]	ED15 (Canis familiaris [10])	Ratio [16]	Change (Canis familiaris [17])	Change (Canis familiaris [18])	Change (Canis familiaris [20])	Change (Canis familiaris [21])	Change (Canis familiaris [22])	Change (Canis familiaris [23])	Change (Canis familiaris [24])	Change (Canis familiaris [25])	Change (Canis familiaris [26])	Change (Canis familiaris [27])	Change (Canis familiaris [28])	Change (Canis familiaris [29])	Change (Canis familiaris [30])	Change (Canis familiaris [31])	further results
CC(Cc1ccc(O)cc1)(NC(=O)[C@@H]1CCCN1C(=O)CCCc1ccc(O)cc1)C(=O)N[C@@H](CCCN=C(N)N)C(=O)O (some centres not stated)	< 9	0.0455 mg/kg	>1665															Change (Canis familiaris [1]): -17%; Change (Canis familiaris [2]): 1%; Change (Canis familiaris [3]): 2.4%; Change (Canis familiaris [4]): 3.5%; Change (Canis familiaris [5]): 28%; Decrease [6]: 16%; Change (Canis familiaris [7]): 28%; Change (Canis familiaris [9]): -7.5%; Change (Canis familiaris [11]): -3%; Change (Canis familiaris [12]): -2.5%; Change (Canis familiaris [13]): 20%; Change (Canis familiaris [14]): -19%; Change (Canis familiaris [15]): -20%
CC(Cc1ccccc1)(NC(=O)[C@@H]1CCCN1C(=O)CCCc1ccccc1)C(=O)N1CCC[C@H]1C(=O)O (some centres not stated)				3%	-2%	1%	-8%	4%	0.5%	0%	2%	0%	-2%	0%				Change (Canis familiaris [19]): -3%
CC(Cc1ccccc1)(NC(=O)[C@@H]1CCCN1C(=O)CC12CC3CC(CC(C3)C1)C2)C(=O)N[C@@H](CCCN=C(N)N)C(=O)O (some centres not stated)	0	0.072 mg/kg	>84	13%	2%	3%	-11.5%	-14%		0.5%		3.5%		1%	-0.5%	-0.5%	21.5%	Decrease [6]: 19%; Change (Canis familiaris [32]): 0.5%
COc1ccc(CC(C)(NC(=O)[C@@H]2CCCN2C(=O)CCCc2ccccc2)C(=O)N[C@@H](CCCN=C(N)N)C(=O)O)cc1OC (some centres not stated)				7.5%	2.5%	-2%	-8.5%	5%		1%	8.5%	4.5%		-1%	-2%	-8.5%	-7%	
H-FSPFR-OH	> 1160	0.0052 mg/kg	>1158															Change (Canis familiaris [1]): -24.8%; Change (Canis familiaris [2]): -5.7%; Change (Canis familiaris [3]): 4.8%; Change (Canis familiaris [4]): 0.8%; Change (Canis familiaris [5]): 26.2%; Change (Canis familiaris [7]): 6.5%; Change (Canis familiaris [9]): 0%; Change (Canis familiaris [11]): 0.5%; Change (Canis familiaris [12]): -1.2%; Change (Canis familiaris [13]): 3%; Change (Canis familiaris [14]): -3.8%; Change (Canis familiaris [15]): -5.1%
CC(Cc1ccccc1)(NC(=O)[C@@H]1CCCN1)C(=O)NCCCN.Cl.Cl (some centres not stated)				5%		-1%	-4%	2%	1%	-1%	1%	-1%		-1%		-1%	-3%	Change (Canis familiaris [33]): 0%
CC(Cc1ccccc1)(NC(=O)[C@@H]1CCCN1C(=O)c1ccccc1)C(=O)N[C@@H](CCCN=C(N)N)C(=O)O (some centres not stated) (Bz-Pro-[ξαMeF]-Arg-OH)				4%		-4%	-5%	-3%	-1%	3%	3%	-6%		1%		-2%	0%	Change (Canis familiaris [33]): 6%
CC(Cc1ccccc1)(NC(=O)[C@@H]1CCCN1C(=O)CCCc1ccccc1)C(=O)NCCCN.Cl (some centres not stated)				4%	0.5%	-3.5%	-3.5%	10%		0.3%	5.5%	-1.5%	-6%	-0.5%	0%		-11.5%	
N=C(N)NCCC[C@H](NC[C@H](Cc1ccccc1)NC(=O)[C@@H]1CCCN1)C(=O)O				0%	0%	-2%	0%	0%	0%	0%		-3%		0%		-3%	-2%	Change (Canis familiaris [32]): 3%
COc1ccc(CC(C)(NC(=O)[C@@H]2CCCN2C(=O)CCCc2ccc(O)cc2)C(=O)N[C@@H](CCCN=C(N)N)C(=O)O)cc1OC (some centres not stated)	> 12	0.506 mg/kg	>12	4.3%		-32%	-6.7%	29.5%	-2.7%	6.3%	18%	1.7%	-21.3%	-7.7%			-44.5%	Change (Canis familiaris [33]): 16%; Decrease [6]: 31%
CC(CN[C@@H](CCCN=C(N)N)C(=O)O)(Cc1ccccc1)NC(=O)[C@@H]1CCCN1C(=O)CCCc1ccccc1 (some centres not stated)				11%	-23%	8%	-12%	4%		-7%	10%	0%	-9%	0%	-2%		-4%	
